Data: ChEMBL document CHEMBL1128600, “The cholesterol derivative of a triantennary galactoside with high affinity for hepatic asialoglycoprotein receptor: a potent cholesterol lowering agent” (J Med Chem, 1995)

Columns and labels:
Homo sapiens [1] = species on record: Homo sapiens; assay: Particle size of LDL after incubation with the compound (0.0055%); format: functional
Method in brief: (§1)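 Lipoproteins (LDL 1.019–1.063, HDL 1.063–1.21 ×10³ kg/m³) isolated from human serum by KBr/NaCl density-gradient ultracentrifugation. LDL (0.5 mg/mL) or HDL (2.0 mg/mL) incubated 10 min at room temperature in PBS pH 7.40 with 0–0.33% (w/v) agent. Size measured by photon correlation spectroscopy (120°, 632 nm, 72 s accumulation) and reported as mass-weighted mean ± standard error.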

Homo sapiens [2] = species on record: Homo sapiens; assay: Particle size of HDL after incubation with the compound (0.01%); format: functional; method in brief: as §1

`C[C@@H]1CC[C@@]2(OC1)O[C@H]1[C@@H](O)[C@H]3[C@@H]4CC[C@H]5C[C@@H](O[C@@H]6O[C@H](CO)[C@H](O[C@@H]7O[C@H](CO)C(O)[C@H](O[C@@H]8OC[C@@H](O)[C@H](O)[C@H]8O)[C@H]7O[C@@H]7O[C@H](CO)[C@H](O)[C@H](O[C@@H]8O[C@H](CO)[C@@H](O)[C@H](O)[C@H]8O)[C@H]7O)[C@H](O)[C@H]6O)[C@H](O)C[C@]5(C)[C@H]4CC[C@]3(C)[C@H]1[C@@H]2C` (some centres not stated) was tested, and the Activity (Homo sapiens [1]) was “Increase” and the Activity (Homo sapiens [2]) was “Increase”.
